Source: PubChem (several laboratories)
CRFR2-BP ag: agonists of human CRF-binding protein/CRF-R2 receptor complex. HEK293 CRF-R2/CRF-BP, calcium dye fluorescence (FLIPR); percent of saturating CRF peptide response. activation, % at 13.2 µM. 0.46% of 350,000 active. AID 588473;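 active = activation of at least 50%, plus an integration ratio under a set limit after plate pattern correction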
TRPN1 ag: activates the zebrafish TRPN1 channel. HEK293 zebrafish TRPN1-YFP, Fluo-8 calcium fluorescence; 100% = response to 87 µM carbachol. activation, % at 3 µM. 0.18% of 220,000 active. AID 1424;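 active = activation above its plate's cutoff, the mean activation of test wells on that plate plus 3 SD, cut at about 19% in these data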
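Control set: carbachol 87 µM as high control, DMSO as low control; system: HEK293 stable line with zebrafish TRPN1-YFP; read-out: % activation versus carbachol response; detection: intracellular calcium fluorescence with Fluo-8; doses: single test compound dose, 3 µM nominal, 0.3% DMSO; schedule: dye 1 h 37 °C plus 30 min RT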
V1R ag counter: V1a receptor agonism, counter-screen for OXTR agonists; P37288; CHO-V1R cells, Fluo-8 calcium fluorescence, agonist mode; 0% DMSO, 100% 3 nM vasopressin; activation, % at 3 µM; 0.25% of 320,000 active; AID 2797;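 active = activation above the mean activation of all tested compounds plus 3 SD, per screening run, cut at about 20% in these data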;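 also: signal is peak over basal fluorescence ratio across a 100 second FLIPR read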
OXTR potentiate: human OXTR potentiation. CHO-OTR cells, Fluo-8 calcium fluorescence, potentiator mode; 0% = oxytocin EC15, 100% = EC100. activation, % at 3 µM. 0.061% of 320,000 active;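 active = activation above that plate's cutoff, the mean activation of tested compounds plus 3 SD, cut at about 6.6% in these data, passing the limit was not always enough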
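Assay system: CHO cell line stably expressing human OTR. Reagent: EC15 oxytocin agonist. Dosing: single dose, 3.0 µM nominal final compound concentration. Timing: compound 6 min at room temperature before oxytocin, 100 s read. Signal: kinetic Fluo-8 calcium fluorescence. Controls: oxytocin EC15 low and EC100 high.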
TRPML3 agonist: agonists of human TRPML3 channel. Q8TDD5. HEK293 TRPML3-YFP, Fluo-8 calcium fluorescence; 100% = the carbachol control signal. activation, % at 3 µM. 0.29% of 220,000 active. AID 1448;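 active = activation above its plate's cutoff, the mean activation of the plate's test wells plus 3 SD, cut at about 12% in these data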
Target sequence (Q8TDD5 whole entry, looked up): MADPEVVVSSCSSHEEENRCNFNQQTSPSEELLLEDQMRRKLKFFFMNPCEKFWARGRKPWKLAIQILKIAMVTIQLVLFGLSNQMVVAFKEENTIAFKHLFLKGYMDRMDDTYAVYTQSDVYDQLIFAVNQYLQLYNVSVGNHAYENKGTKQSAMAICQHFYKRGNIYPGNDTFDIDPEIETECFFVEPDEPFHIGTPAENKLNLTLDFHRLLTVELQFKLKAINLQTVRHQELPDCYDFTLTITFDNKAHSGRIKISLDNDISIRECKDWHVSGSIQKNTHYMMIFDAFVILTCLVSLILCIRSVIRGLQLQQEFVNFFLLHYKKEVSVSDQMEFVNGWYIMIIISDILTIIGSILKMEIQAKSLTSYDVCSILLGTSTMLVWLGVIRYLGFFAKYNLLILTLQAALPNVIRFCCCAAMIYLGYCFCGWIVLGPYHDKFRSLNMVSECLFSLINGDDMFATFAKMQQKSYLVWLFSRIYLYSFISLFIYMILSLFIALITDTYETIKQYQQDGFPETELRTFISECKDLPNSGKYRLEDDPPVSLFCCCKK
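Material: TRPML3-YFP stable HEK293 cells | Dosing: One concentration, 3 µM nominal, 0.3% DMSO | Timing: 125 s total fluorescence read per well | Technique: Fluo-8 calcium dye fluorescence, ex 470-495, em 515-575 nm | Measure: Percent activation from peak-to-basal fluorescence ratio, scaled between DMSO and carbachol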
OXTR agonist: activates the human oxytocin receptor; P30559; CHO-OTR cells, Fluo-8 calcium fluorescence; normalized: DMSO 0%, oxytocin 100%; activation, % at 3 µM; 0.32% of 320,000 active;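 active = activation above the mean of all tested compounds plus 3 SD, cutoff set per screening run, cut at about 20% in these data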;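 also: peak over basal fluorescence ratio from a 100 s FLIPR kinetic read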
OXTR agonist cf: confirmation of human oxytocin receptor agonists | shares compounds with OXTR agonist | CHO-OTR cells, Fluo-8 calcium fluorescence, agonist | activation, % at 3 µM | 20% of 390 active;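 active = mean activation above about 20% derived from the earlier single-dose screen, limit read from the data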;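 also: peak over minimum fluorescence ratio per well during a 100 second FLIPR read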
V1aR counter 3x: counter-screen for oxytocin receptor agonists: V1a receptor agonists | shares compounds with OXTR agonist | CHO-V1R cells, Fluo-8 calcium fluorescence, agonist | activation, % at 3 µM | 10% of 390 active | AID 434991;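 active = mean activation over triplicate exceeds the hit threshold set in the earlier primary screen, cut at about 20% in these data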;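 also: peak over basal fluorescence ratio within a 100 second read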
Each line names hits and unclear results; the compound was inactive in the other large screens (follow-up assays come after a bar, where shown). An excerpt weighted towards active compounds, which were near 0.83% of everything screened.

Cc1cc(-c2nnc(SCC(=O)Nc3ccccc3C(F)(F)F)o2)c(C)n1-c1ccccc1	OXTR agonist 21 | OXTR agonist cf 24 | V1aR counter 3x inactive
Cc1cccc(NS(=O)(=O)c2ccc(C)c(C(=O)NNC(=O)c3csc(N4CCOCC4)n3)c2)c1	none (no result: TRPN1 ag, V1R ag counter, OXTR potentiate, TRPML3 agonist, OXTR agonist)
Cc1noc(C)c1C(=O)N1CCN(CCc2ccccc2)CC1	none
CC(OC(=O)/C=C/c1ccc2ccccc2n1)C(=O)Nc1ccc(S(N)(=O)=O)cc1 (configuration not stated)	none (no result: TRPN1 ag, TRPML3 agonist)
CC(C)NS(=O)(=O)c1ccc(Oc2ncc(C(F)(F)F)cc2Cl)cc1	none
NC(=O)c1cc(S(=O)(=O)NCc2ccc(F)cc2)cs1	OXTR agonist 20 (no result: TRPN1 ag, TRPML3 agonist) | OXTR agonist cf inactive | V1aR counter 3x inactive
COc1ccccc1C(=O)N/C(=C\c1cn(S(=O)(=O)N(C)C)c2ccccc12)C(=O)N1CCN(C)CC1	none (no result: TRPN1 ag, V1R ag counter, OXTR potentiate, TRPML3 agonist, OXTR agonist)
CCCCCCc1cc2cc(C(N)=O)c(=N)oc2cc1O	none (no result: CRFR2-BP ag)
CCOC(=O)c1ccc(NS(=O)(=O)c2ccc3c(c2)n(C)c(=O)n3C)cc1	OXTR agonist 30 (no result: TRPN1 ag, TRPML3 agonist) | OXTR agonist cf inactive | V1aR counter 3x inactive
Cc1ccc(NC(=O)CC2OC(=O)c3ccccc32)cc1S(=O)(=O)N1CCOCC1 (configuration not stated)	none (no result: TRPN1 ag, TRPML3 agonist)
CC1CCN(c2ccc3c(c2)S(=O)(=O)c2cccc(C(=O)NC4CC4)c2C3=O)CC1	none (no result: TRPN1 ag, TRPML3 agonist)
CCOc1cccc(/C=C2\NC(=S)N(c3ccccc3)C2=O)c1O	OXTR agonist 24 | OXTR agonist cf inactive | V1aR counter 3x inactive
CSc1nnc(C)c(/C=C/NOCc2ccc(Cl)cc2)n1	none
Cc1ccc(C2(C)NC(=O)N(CC(=O)N3CCc4ccccc43)C2=O)cc1 (configuration not stated)	OXTR agonist 20 (no result: TRPN1 ag, TRPML3 agonist) | OXTR agonist cf inactive | V1aR counter 3x inactive
CCOc1ccc(Nc2nc(NCC3CCCO3)c3ccccc3n2)cc1 (configuration not stated)	OXTR agonist 20 | OXTR agonist cf inactive | V1aR counter 3x inactive
Cc1cc(NC(=O)CCC(=O)N(Cc2ccc(F)cc2)C(C(=O)NC2CCCC2)c2ccco2)no1 (configuration not stated)	none (no result: TRPN1 ag, TRPML3 agonist)
CCOC(=O)CSc1nc(N2CCOCC2)c2c(c1C#N)CC(C)(C)OC2	none (no result: TRPN1 ag, TRPML3 agonist)
NC(=O)c1c(NC(=O)c2ccncc2)sc2c1CCCCCC2	OXTR agonist 24 (no result: TRPN1 ag, TRPML3 agonist) | OXTR agonist cf inactive | V1aR counter 3x 21
CCCCCCc1cc2cc(C(=O)Nc3ccc(OC)cc3)c(=O)oc2cc1O	none
CC1(c2ccc(OC(F)F)cc2)NC(=O)N(CC(=O)Nc2ccc(F)cc2)C1=O (configuration not stated)	OXTR agonist 27 (no result: TRPN1 ag, TRPML3 agonist) | OXTR agonist cf inactive | V1aR counter 3x inactive
C=CCOC(=O)C1=C[C@@H](c2ccc(C(F)(F)F)cc2)[C@H](CCCO)[C@@H](OCC)O1	OXTR agonist 20 | OXTR agonist cf inactive | V1aR counter 3x inactive
Cc1ccc(-c2cc(NC(=O)c3ccccc3)on2)cc1	OXTR agonist 20 (no result: TRPN1 ag, TRPML3 agonist) | OXTR agonist cf inactive | V1aR counter 3x inactive
Cc1ccc(CNC(=O)c2cccc3c2C(=O)c2ccc(N4CCOCC4)cc2S3(=O)=O)cc1	none (no result: TRPN1 ag, TRPML3 agonist)
COc1ccccc1CNCC(O)Cn1c2ccccc2c2ccccc21 (configuration not stated)	OXTR agonist 22 | OXTR agonist cf inactive | V1aR counter 3x inactive
Oc1ccc(Cl)cc1CNCc1ccc(F)cc1	OXTR agonist 28 (no result: TRPN1 ag, TRPML3 agonist) | OXTR agonist cf 28 | V1aR counter 3x inactive
Nc1nc(N)c2cc(Sc3ccc4ccccc4c3)ccc2n1	OXTR agonist 27 | OXTR agonist cf inactive | V1aR counter 3x inactive
CCOC(=O)CN1C(=O)CC(c2ccc([N+](=O)[O-])cc2)C1=O (configuration not stated)	none (no result: TRPN1 ag, TRPML3 agonist)
c1ccc2c3c([nH]c2c1)C1(CCCCC1)NCC3	none
Cc1ccc(C(=O)/C=C/c2c[nH]c3ccccc23)cc1	none
CCCCC1(c2ccc(F)cc2)NC(=O)N(CC(=O)Nc2ccc(N3CCOCC3)cc2)C1=O (configuration not stated)	OXTR agonist 21 (no result: TRPN1 ag, TRPML3 agonist) | OXTR agonist cf inactive | V1aR counter 3x inactive
N#C/C(=C\c1ccc(O)cc1)C(=O)NCc1cccc(Cl)c1	OXTR agonist 20 (no result: TRPN1 ag, TRPML3 agonist) | OXTR agonist cf inactive | V1aR counter 3x inactive
Cc1cnc(C(=O)OCC(=O)Nc2cc(Cl)ccc2C#N)cn1	none (no result: TRPN1 ag, TRPML3 agonist)
Cc1ccc(-n2ccnc(SCC(=O)NC3CCCCC3)c2=O)cc1F	none (no result: TRPN1 ag, TRPML3 agonist)
CC(C)(C)CC(C)(C)NCC(O)COc1c(F)cc(Br)cc1F (configuration not stated)	OXTR agonist 23 | OXTR agonist cf inactive | V1aR counter 3x inactive
CC(C)(C)NCC(O)COc1c(F)cc(Br)cc1F (configuration not stated)	none
O=C(O)c1c2c(nc3ccccc13)/C(=C/c1cccc([N+](=O)[O-])c1)CCC2	none (no result: TRPN1 ag, TRPML3 agonist)
NC(=O)c1c(NC(=O)c2ccncc2)sc2c1CCCC2	none
CC1(c2ccc(OC(F)F)cc2)NC(=O)N(CC(=O)Nc2ccc(Cl)cc2F)C1=O (configuration not stated)	OXTR agonist 34 (no result: TRPN1 ag, TRPML3 agonist) | OXTR agonist cf 24 | V1aR counter 3x 22
Nc1nc(Cl)cc(N2CCC(c3cc(-c4ccc(Cl)cc4)n[nH]3)CC2)n1	OXTR agonist 22 | OXTR agonist cf inactive | V1aR counter 3x inactive
O=C(NC1CCCc2ccccc21)c1c(F)cccc1Cl (configuration not stated)	none (no result: TRPN1 ag, TRPML3 agonist)
Cc1cc(Cl)ccc1N=c1ssnc1Cl	OXTR agonist 21 | OXTR agonist cf 21 | V1aR counter 3x inactive
Cc1ccc(NS(=O)(=O)c2ccc(C(=O)OCC(=O)N3CCCCC3)cc2)cc1	OXTR agonist 24 (no result: TRPN1 ag, TRPML3 agonist) | OXTR agonist cf inactive | V1aR counter 3x inactive
Cc1ccc(NC2=NCC(=O)N2CCc2ccccc2)cc1C	none
Cc1ccc(NC(=O)CN2C(=O)NC(C)(c3ccc(Cl)cc3)C2=O)cc1 (configuration not stated)	OXTR agonist 22 (no result: TRPN1 ag, TRPML3 agonist) | OXTR agonist cf inactive | V1aR counter 3x inactive
CCCOc1ccc(C(=O)N2CCCc3ccccc32)cc1	none
COc1ccc(C(=O)/C(C#N)=N/Nc2ccc([N+](=O)[O-])cc2)cc1	OXTR agonist 20 | OXTR agonist cf inactive | V1aR counter 3x inactive
